Experiments:
[1] = Cytotoxicity against human HepG2.2.15 cells assessed as cell death after 9 days by MTT assay; format: cell-based, HepG2 2.2.15
Outline: (§1)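 HepG2.2.15 cells (MEM, 10% FBS, 380 µg/ml G418, 37 °C, 5% CO2) seeded at 1×10^5 cells/ml, cultured 24 h, then exposed to various drug concentrations; drug-containing medium renewed every 3 d. OD read at 450 nm after 9 days; percent cell death calculated; CC50 = concentration killing 50% of cells. Means of at least two experiments.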

Hepatitis B virus [2] = test: Antiviral activity against Hepatitis B virus infected in human HepG2.2.15 cells assessed as inhibition of HBsAg secretion by ELISA; format: functional, organism-based; details: HepG2 2.2.15
Outline: (§2)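 HepG2.2.15 cells (MEM, 10% FBS, 380 µg/ml G418) seeded at 1×10^5 cells/ml, held 24 h at 37 °C, then treated with various drug concentrations; medium with drug renewed every 3 d for up to 9 d. Culture medium sampled on days 3, 6 and 9, stored at -20 °C, and assayed for secreted antigen. Lamivudine as positive control; IC50 = 50% inhibition of secretion; means of at least two experiments.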

[3] = Selectivity index, ratio of CC50 for human HepG2.2.15 cells to IC50 for Hepatitis B virus infected in human HepG2.2.15 cells assessed as inhibition of HBsAg secretion; format: functional
Outline: (§3)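 Selectivity index computed as CC50/IC50, with CC50 from cell death of HepG2.2.15 cells after 9 days of treatment (OD 450 nm) and IC50 from 50% inhibition of HBeAg or HBsAg secretion in the same cells; medium with drug renewed every 3 d.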

Hepatitis B virus [4] = test: Antiviral activity against Hepatitis B virus infected in human HepG2.2.15 cells assessed as inhibition of HBeAg secretion by ELISA; format: functional, organism-based; details: HepG2 2.2.15; outline: as §2
[5] = Selectivity index, ratio of CC50 for human HepG2.2.15 cells to IC50 for Hepatitis B virus infected in human HepG2.2.15 cells assessed as inhibition of HBeAg secretion; format: functional; outline: as §3
Hepatitis B virus [6] = test: Antiviral activity against Hepatitis B virus infected in human HepG2.2.15 cells assessed as inhibition of HBsAg secretion at 300 uM after 3 days by ELISA; format: functional; details: HepG2 2.2.15, 72 h; outline: as §2
Hepatitis B virus [7] = test: Antiviral activity against Hepatitis B virus infected in human HepG2.2.15 cells assessed as inhibition of HBsAg secretion at 150 uM after 3 days by ELISA; format: functional; details: HepG2 2.2.15, 72 h; outline: as §2
Hepatitis B virus [8] = test: Antiviral activity against Hepatitis B virus infected in human HepG2.2.15 cells assessed as inhibition of HBsAg secretion at 75 uM after 3 days by ELISA; format: functional; details: HepG2 2.2.15, 72 h; outline: as §2
Hepatitis B virus [9] = test: Antiviral activity against Hepatitis B virus infected in human HepG2.2.15 cells assessed as inhibition of HBsAg secretion at 300 uM after 6 days by ELISA; format: functional; details: HepG2 2.2.15, 144 h; outline: as §2
Hepatitis B virus [10] = test: Antiviral activity against Hepatitis B virus infected in human HepG2.2.15 cells assessed as inhibition of HBsAg secretion at 150 uM after 6 days by ELISA; format: functional; details: HepG2 2.2.15, 144 h; outline: as §2
Hepatitis B virus [11] = test: Antiviral activity against Hepatitis B virus infected in human HepG2.2.15 cells assessed as inhibition of HBsAg secretion at 75 uM after 6 days by ELISA; format: functional; details: HepG2 2.2.15, 144 h; outline: as §2
Hepatitis B virus [12] = test: Antiviral activity against Hepatitis B virus infected in human HepG2.2.15 cells assessed as inhibition of HBsAg secretion at 37.5 uM after 6 days by ELISA; format: functional; details: HepG2 2.2.15, 144 h; outline: as §2
Hepatitis B virus [13] = test: Antiviral activity against Hepatitis B virus infected in human HepG2.2.15 cells assessed as inhibition of HBsAg secretion at 300 uM after 9 days by ELISA; format: functional; details: HepG2 2.2.15, 216 h; outline: as §2
Hepatitis B virus [14] = test: Antiviral activity against Hepatitis B virus infected in human HepG2.2.15 cells assessed as inhibition of HBsAg secretion at 150 uM after 9 days by ELISA; format: functional; details: HepG2 2.2.15, 216 h; outline: as §2
Hepatitis B virus [15] = test: Antiviral activity against Hepatitis B virus infected in human HepG2.2.15 cells assessed as inhibition of HBsAg secretion at 75 uM after 9 days by ELISA; format: functional; details: HepG2 2.2.15, 216 h; outline: as §2
Hepatitis B virus [16] = test: Antiviral activity against Hepatitis B virus infected in human HepG2.2.15 cells assessed as inhibition of HBsAg secretion at 37.5 uM after 9 days by ELISA; format: functional; details: HepG2 2.2.15, 216 h; outline: as §2
Hepatitis B virus [17] = test: Antiviral activity against Hepatitis B virus infected in human HepG2.2.15 cells assessed as cell survival at 300 uM after 9 days (reference value: 100%); format: functional; details: HepG2 2.2.15, 216 h; outline: as §1
Hepatitis B virus [18] = test: Antiviral activity against Hepatitis B virus infected in human HepG2.2.15 cells assessed as cell survival at 150 uM after 9 days (reference value: 100%); format: functional; details: HepG2 2.2.15, 216 h; outline: as §1
Hepatitis B virus [19] = test: Antiviral activity against Hepatitis B virus infected in human HepG2.2.15 cells assessed as cell survival at 75 uM after 9 days (reference value: 100%); format: functional; details: HepG2 2.2.15, 216 h; outline: as §1
Hepatitis B virus [20] = test: Antiviral activity against Hepatitis B virus infected in human HepG2.2.15 cells assessed as cell survival at 37.5 uM after 9 days (reference value: 100%); format: functional; details: HepG2 2.2.15, 216 h; outline: as §1
Hepatitis B virus [21] = test: Antiviral activity against Hepatitis B virus infected in human HepG2.2.15 cells assessed as inhibition of HBeAg secretion at 300 uM after 3 days by ELISA; format: functional; details: HepG2 2.2.15, 72 h; outline: as §2
Hepatitis B virus [22] = test: Antiviral activity against Hepatitis B virus infected in human HepG2.2.15 cells assessed as inhibition of HBeAg secretion at 150 uM after 3 days by ELISA; format: functional; details: HepG2 2.2.15, 72 h; outline: as §2
Hepatitis B virus [23] = test: Antiviral activity against Hepatitis B virus infected in human HepG2.2.15 cells assessed as inhibition of HBeAg secretion at 75 uM after 3 days by ELISA; format: functional; details: HepG2 2.2.15, 72 h; outline: as §2
Hepatitis B virus [24] = test: Antiviral activity against Hepatitis B virus infected in human HepG2.2.15 cells assessed as inhibition of HBeAg secretion at 37.5 uM after 3 days by ELISA; format: functional; details: HepG2 2.2.15, 72 h; outline: as §2
Hepatitis B virus [25] = test: Antiviral activity against Hepatitis B virus infected in human HepG2.2.15 cells assessed as inhibition of HBeAg secretion at 300 uM after 6 days by ELISA; format: functional; details: HepG2 2.2.15, 144 h; outline: as §2
Hepatitis B virus [26] = test: Antiviral activity against Hepatitis B virus infected in human HepG2.2.15 cells assessed as inhibition of HBeAg secretion at 150 uM after 6 days by ELISA; format: functional; details: HepG2 2.2.15, 144 h; outline: as §2
Hepatitis B virus [27] = test: Antiviral activity against Hepatitis B virus infected in human HepG2.2.15 cells assessed as inhibition of HBeAg secretion at 75 uM after 6 days by ELISA; format: functional; details: HepG2 2.2.15, 144 h; outline: as §2
Hepatitis B virus [28] = test: Antiviral activity against Hepatitis B virus infected in human HepG2.2.15 cells assessed as inhibition of HBeAg secretion at 37.5 uM after 6 days by ELISA; format: functional; details: HepG2 2.2.15, 144 h; outline: as §2
Hepatitis B virus [29] = test: Antiviral activity against Hepatitis B virus infected in human HepG2.2.15 cells assessed as inhibition of HBeAg secretion at 300 uM after 9 days by ELISA; format: functional; details: HepG2 2.2.15, 216 h; outline: as §2
Hepatitis B virus [30] = test: Antiviral activity against Hepatitis B virus infected in human HepG2.2.15 cells assessed as inhibition of HBeAg secretion at 150 uM after 9 days by ELISA; format: functional; details: HepG2 2.2.15, 216 h; outline: as §2
Hepatitis B virus [31] = test: Antiviral activity against Hepatitis B virus infected in human HepG2.2.15 cells assessed as inhibition of HBeAg secretion at 75 uM after 9 days by ELISA; format: functional; details: HepG2 2.2.15, 216 h; outline: as §2
Hepatitis B virus [32] = test: Antiviral activity against Hepatitis B virus infected in human HepG2.2.15 cells assessed as inhibition of HBeAg secretion at 37.5 uM after 9 days by ELISA; format: functional; details: HepG2 2.2.15, 216 h; outline: as §2

## COc1cc(C=O)cc2c1OCO2
[1]
  CC50 at 216 h: 1080 µM

## COc1cc(/C=C/C(=O)O)cc2c1OCO2
[1]
  CC50 at 216 h: 667 µM
Hepatitis B virus [2]
  IC50: 411 µM
[3]
  Ratio CC50/IC50: 1.62
Hepatitis B virus [4]
  IC50: 477 µM
[5]
  Ratio CC50/IC50: 1.4

## O/N=C/c1ccco1
[1]
  CC50 at 216 h: 475 µM
Hepatitis B virus [2]
  IC50: 480 µM
[3]
  Ratio CC50/IC50: 1.01
Hepatitis B virus [4]
  IC50: 519 µM
[5]
  Ratio CC50/IC50: 0.91

## COc1ccc(/C=C/C(=O)O/N=C/c2ccccn2)cc1OC
[1]
  CC50 at 216 h: 545 µM
Hepatitis B virus [2]
  IC50: 152 µM
[3]
  Ratio CC50/IC50: 3.59
Hepatitis B virus [4]
  IC50: 162 µM
[5]
  Ratio CC50/IC50: 3.37
Hepatitis B virus [6]
  inhibition at 300 µM: 13.3%
Hepatitis B virus [7]
  inhibition at 150 µM: 10.8%
Hepatitis B virus [8]
  inhibition at 75 µM: 2.54%
Hepatitis B virus [9]
  inhibition at 300 µM: 32.8%
Hepatitis B virus [10]
  inhibition at 150 µM: 26.8%
Hepatitis B virus [11]
  inhibition at 75 µM: 19.5%
Hepatitis B virus [12]
  inhibition at 37.5 µM: 11.2%
Hepatitis B virus [13]
  inhibition at 300 µM: 61.3%
Hepatitis B virus [14]
  inhibition at 150 µM: 54.5%
Hepatitis B virus [15]
  inhibition at 75 µM: 36.7%
Hepatitis B virus [16]
  inhibition at 37.5 µM: 19.8%
Hepatitis B virus [17]
  viability at 300 µM: 99.5%
Hepatitis B virus [18]
  viability at 150 µM: 102%
Hepatitis B virus [19]
  viability at 75 µM: 104%
Hepatitis B virus [20]
  viability at 37.5 µM: 107%
Hepatitis B virus [21]
  inhibition at 300 µM: 50.4%
Hepatitis B virus [22]
  inhibition at 150 µM: 36.7%
Hepatitis B virus [23]
  inhibition at 75 µM: 27.7%
Hepatitis B virus [24]
  inhibition at 37.5 µM: 19.3%
Hepatitis B virus [25]
  inhibition at 300 µM: 56.9%
Hepatitis B virus [26]
  inhibition at 150 µM: 47.4%
Hepatitis B virus [27]
  inhibition at 75 µM: 32.9%
Hepatitis B virus [28]
  inhibition at 37.5 µM: 24.7%
Hepatitis B virus [29]
  inhibition at 300 µM: 59.2%
Hepatitis B virus [30]
  inhibition at 150 µM: 48.4%
Hepatitis B virus [31]
  inhibition at 75 µM: 40.3%
Hepatitis B virus [32]
  inhibition at 37.5 µM: 27%
